Square brackets hold non-standard residues; d marks the D form. Ends that are not written are not given here.

Results on 2 substances are retold here after publication PMC3621710 (Bioconjugate chemistry, 2009).

For assay [1], the target named is MC1 receptor (B16/F1 melanoma cells) (Mus musculus, UniProt Q01727). To be noted: read-out: MC1 receptor binding affinity; cited from earlier work.
Assay [2] relates to B16/F1 melanoma cells. Description: Clonogenic cytotoxicity. Format: cell-based, murine. To be noted: 0.1 μM peptide, 3 h incubation at 37 °C, colonies over 6 days. In a few lines: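 B16/F1 cells seeded at 200 cells/well and held overnight at 37 °C. After a wash with RPMI 1640, cells were exposed for 3 h at 37 °C to 0.1 μM test peptide in medium; controls received medium only. After two PBS washes, colonies grew for 6 days with medium changed every other day. Cells were fixed in methanol:glacial acetic acid (3:1) and hematoxylin-stained; colonies >50 cells scored as survivors. Survival normalized to untreated (100%); unpaired Student's t-test.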

Sequence of MC1 receptor (B16/F1 melanoma cells) (Q01727 whole entry): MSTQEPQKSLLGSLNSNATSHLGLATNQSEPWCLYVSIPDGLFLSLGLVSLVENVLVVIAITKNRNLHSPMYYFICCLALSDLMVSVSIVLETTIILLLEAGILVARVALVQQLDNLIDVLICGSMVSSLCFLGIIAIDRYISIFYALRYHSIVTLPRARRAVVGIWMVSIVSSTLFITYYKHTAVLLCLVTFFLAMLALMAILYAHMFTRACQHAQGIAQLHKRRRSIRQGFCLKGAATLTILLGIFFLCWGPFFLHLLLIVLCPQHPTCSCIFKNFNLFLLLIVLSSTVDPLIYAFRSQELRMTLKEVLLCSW

With “[Cys^3,4,10, D-Phe^7, Arg^11]α-MSH3-13 (CCEH[dF]RWCRPV; not fully specified (C-terminus); ends and bridges not checked) [(Arg^11)CCMSH]”, the IC50 in assay [1] was 1.7 nM.

Turning to “[Cys^3,4,10, D-Phe^7, Arg^11]α-MSH3-13 [(Arg^11)CCMSH]”, in assay [2], the “decrease in clonogenic survival compared to untreated group” value was found to be 11%.
